Results gathered from unrelated publications.
Protocols differ between the studies behind these lines.
Target: Tyrosine-protein kinase BTK (BTK, Homo sapiens, UniProt Q06187)

| Structure (SMILES) | assay | conditions | remaining binding [%] |
| --- | --- | --- | --- |
| O=C(c1ccc(Nc2nccc(-c3cc4ccccc4s3)n2)cc1)N1CCC(N2CCCC2)CC1 | binding, competition with immobilised ligand | 1 µM | 87 |
| Cn1cc(Cl)c2c(Oc3c(F)cc(Nc4cc(Cl)nc(N)n4)cc3F)ccnc21 | cell-free assay, competition with immobilised ligand | 0.1 µM | 84 |
| Nc1ncc2c(n1)-c1c([nH]c3ccc(C#CC4CC4)cc13)CCCC2 | binding, competition with immobilised ligand | 1 µM | 61 |
| C[C@H]1CCN(c2nccc(-c3cnn4ncccc34)n2)C1 | binding | 1 µM | 95 |
| O=C(Nc1c[nH]nc1C(=O)NC1CCNCC1)c1cc(F)cc(F)c1 | binding, competition with immobilised ligand | 1 µM | 100 |
| C[C@@H]1CN(c2ccc3ncc(-c4ccc5[nH]nc(C6CC6)c5c4)n3n2)C[C@H](C)O1 | binding, competition with immobilised ligand | 0.5 µM | 89 |
| CCN1CCN(Cc2ccc(C(=O)Nc3ccc(C)c(Oc4ccc5c(c4)CC(=O)N5)c3)cc2C(F)(F)F)CC1 | binding, competition with immobilised ligand | 1 µM | 100 |
| COc1ncc2cc3ccccc3nc2c1C#N | cell-free assay, competition with immobilised ligand | 5 µM | 100 |
| O=C(NCCCN1CCOCC1)c1ccc(Nc2ncc(Cl)c(-c3ccc(Cl)s3)n2)cc1 | binding, competition with immobilised ligand | 1 µM | 100 |
| CNC(=O)[C@@H]1CC[C@@H](n2c(-c3ccc4cnccc4c3)nc3ccc(C(=O)NCc4cccc(C(N)=O)c4)cc32)C1 | binding, competition with immobilised ligand | 1 µM | 96 |
| N[C@@H]1CCN(c2nccc(-c3cnn4ncccc34)n2)C1 | binding | 1 µM | 100 |
| O=C(N1CCS(=O)(=O)CC1)N1C[C@H](c2ccc(OC(F)(F)F)cc2)C[C@H](c2nc(C3CC3)no2)C1 | cell-free assay, competition with immobilised ligand | 1 µM | 100 |
| Cc1ccc(-n2nc(C(C)(C)C)cc2NC(=O)Nc2ccc(-n3c(N)c(C(N)=O)c4nc5ccc(NCCCN)cc5nc43)cc2)cc1 | cell-free assay, competition with immobilised ligand | 1 µM | 3.3 |
| COc1ccnn2ncc(-c3ccnc(N(C)C)n3)c12 | binding | 1 µM | 94 |
| CCS(=O)(=O)c1cc2cc(C[C@](O)(CC(C)(C)c3ccc(F)cc3C(N)=O)C(F)(F)F)[nH]c2cn1 | cell-free assay, competition with immobilised ligand | 1 µM | 100 |
| Cc1cnn2ncc(-c3ccnc(N(C)C)n3)c2c1 | binding | 1 µM | 91 |
| CO[C@@H](C)c1c(Nc2ccc([C@H](N(C)C(=O)C3CCS(=O)(=O)CC3)C(F)(F)F)cc2)cnc2cc(Cl)nn12 | cell-free assay, competition with immobilised ligand | 1 µM | 100 |
| O=C(c1ccc(Nc2ncc(Cl)c(-c3ccc(Cl)s3)n2)cc1)N1CCC(N2CCCC2)CC1 | binding, competition with immobilised ligand | 1 µM | 64 |
| Cc1nc(C2CCN(C(=O)c3ccc(OC(F)(F)F)cc3N)CC2)c2ncc(N3CCN(C)CC3)cc2n1 | cell-free assay, competition with immobilised ligand | 1 µM | 87 |
| CC1CCCN1c1nccc(-c2cnn3ncccc23)n1 (stereo not drawn) | binding | 1 µM | 100 |
| Nc1c(C(=O)NCc2ccc(C(=O)NCCCC3CCCCC3)cc2)cnn1-c1ccccc1 | cell-free assay, competition with immobilised ligand | 0.1 µM | 100 |
| COc1cnc(Nc2cccc(S(N)(=O)=O)c2)nc1N1CCN(c2ccccc2)C(=O)C1 | binding, competition with immobilised ligand | 1 µM | 81 |
| CN(CCCC(F)(F)F)c1nccc(-c2cnn3ncccc23)n1 | binding | 1 µM | 100 |
| CN(c1ccnc(CNc2nc(Nc3ccc4c(c3)CC(=O)N4)ncc2C(F)(F)F)n1)S(C)(=O)=O | cell-free assay, competition with immobilised ligand | 1 µM | 63 |
